STAT1 activator: increases IFN-gamma driven STAT1 reporter signal; activation (% of control), % at 5.5 µM; 200,000 tested, 2.6% active; NIH 3T3 STAT1-luciferase reporter, luminescence; 100% = IFN-gamma alone, no compound;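 active = activation above the screen-wide mean activation plus 3 SD, cut at about 130% in these data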
Wee1 stabilizer: inhibitors of human Wee1 degradation | P30291 | HeLa Luc-Wee1K328M stability, luciferase luminescence; 100% = proteasome inhibitor MG132 effect | reporter increase, % at 5 µM | 220,000 tested, 1.2% active;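 active = activation above the mean of all tested compounds plus 3 SD, set per screening run, cut at about 8.8% in these data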;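 also: cells exposed to compound for 20 h before luminescence read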
APP 5'UTR act: APP 5'UTR luciferase reporter activation | AID 1276 | 190,000 tested, 1% active | SH-SY5Y APP 5'UTR luciferase reporter, luminescence; zero percent = DMSO vehicle wells | activation, % at 2 µM;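 active = activation above a set limit, based on mean plus 3 SD of controls, cut at about 140% in these data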
p97 ATPase inh: inhibitors of human p97 ATPase | P55072 | 220,000 tested, 0.42% active | recombinant p97 ATPase, Kinase-Glo ATP luminescence, 3 h | inhibition, % at 8 µM; in the data active = inhibition above about 15%
NF-kB neuron act: NF-kB expression increase, human neuronal cells; AID 1239; fold change at 12.5 µM; NF-kB reporter expression; hits give high values; 190,000 tested, 1.6% active; in the data active = fold change above about 3.3
Mdm2 ligase inh: blocks human Mdm2 ubiquitin ligase activity | cell-based MDM2 ubiquitination luciferase reporter, 2 h; 0 = plate control, 100 = twice control, blank-subtracted | signal enhancement, % at 5 µM | 210,000 tested, 0.11% active;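 active = signal enhancement of 30% or more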;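 also: luminescence tracks abundance of the self-degrading MDM2-luciferase fusion protein; higher signal means inhibition of MDM2 E3 ligase activity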
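test system = mammalian cells stably expressing self-ubiquitinating, self-degrading MDM2 E3–luciferase fusion | quantity = 2000 cells/well | incubation = cell settling 4 h, compound treatment 2 h, both 37 °C | signal = luminescence with SteadyLite reagent, 15 min at room temperature | evaluation = % enhancement relative to plate controls after blank subtraction | benchmarks = plate controls and plate blanks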
Numbers stand for hits; i = inactive; nt = no result given. The list is not random: actives were taken first. Their share in the collection is about 4.6%.

SMILES	STAT1 activator	Wee1 stabilizer	APP 5'UTR act	p97 ATPase inh	NF-kB neuron act	Mdm2 ligase inh
CCn1c(O)c(/C=C2\C=NN=C2c2ccccc2)sc1=S	nt	i	nt	i	nt	i
O=C(CSc1nnc(-c2ccccc2)n1Cc1ccccc1)N1CCOCC1	i	i	i	i	i	i
NCc1nc(-c2ccc(Cl)cc2)no1	i	i	i	i	i	i
O=C(Nc1ccc(-c2nc3ccccc3[nH]2)cc1)C1CCCO1 (stereo not drawn)	i	i	179.5	i	4.56	i
CC(C)(C)c1ccc(CS(=O)CC(O)CO)cc1 (stereo not drawn)	i	i	i	i	i	i
Nc1ccc2nc(-c3ccc(N)c(Cl)c3)[nH]c2c1	132	i	i	i	i	i
O=C(OCC(=O)c1cccs1)c1ccccc1	140	i	i	i	5.5	i
c1ccc(-n2cc(CNCCc3cscn3)c(-c3ccc4c(c3)OCO4)n2)cc1	i	i	i	i	i	i
CCCc1noc(-c2cccc([N+](=O)[O-])c2)n1	i	i	i	i	i	i
COC(=O)C1=C(C)N(c2ccc(OC)c(OC)c2)C(=O)/C1=C\c1ccco1	i	8.9	i	i	i	i
CC(=O)Nc1ccc(NS(=O)(=O)c2ccc(C)cc2)c([N+](=O)[O-])c1	i	i	i	i	i	i
COc1ccc(CNC(=O)C2CCCN(S(=O)(=O)c3cc(C)ccc3OC)C2)cc1 (stereo not drawn)	i	i	i	i	i	i
O=C(Nc1nc(-c2ccccc2)cs1)c1ccco1	nt	i	nt	i	nt	i
Cc1ccc(CN=c2c([N+](=O)[O-])nn(-c3ccc(Cl)cc3)n2O)cc1	140.1	i	i	i	i	i
Cc1cc(N/N=C/c2ccncc2)nc2ccccc12	147	i	i	i	i	i
O=C(NN1CCCCC1)c1cccc(COc2ccc(Cl)cc2)c1	130.1	i	i	i	i	i
COC(=O)c1ccccc1NC(=O)NC1CCCC1	i	9.5	i	i	i	i
Cc1ccc(-c2nc3n(n2)Cc2ccccc2-3)cc1	i	i	197	i	4.2	i
CC(C)Oc1ccccc1C1CC(=O)Nc2cc3c(cc21)OCCO3 (stereo not drawn)	i	i	i	i	3.9	i
Cc1ccc2c(c1)oc(=O)n2CC(=O)c1ccccc1	nt	i	nt	i	nt	i
O=C(COc1ccccc1)Nc1ncccn1	i	i	i	i	i	34.5
O=S1(=O)CCN(Cc2cccc(C(F)(F)F)c2)CC1	i	i	i	i	i	i
O=[N+]([O-])c1nn(-c2ccc3c(c2)OCCO3)n(O)c1=NCc1ccc(F)cc1Cl	142	i	165	i	i	i
CN(C)S(=O)(=O)Oc1cccc(C(=O)Nc2cccc(Cl)c2)c1	i	i	i	i	i	i
CCCc1noc(-c2ccc(-c3ccccc3)cc2)n1	138	i	i	i	5.7	i
SMILES	STAT1 activator	Wee1 stabilizer	APP 5'UTR act	p97 ATPase inh	NF-kB neuron act	Mdm2 ligase inh
O=C1CCCC/C1=C/NCc1ccc(F)cc1	i	i	i	i	i	i
Cc1cccc(Cc2nnc(CCC(=O)N(CC3CC3)CC3CCCO3)o2)c1 (stereo not drawn)	136	i	i	i	i	i
Cc1ccccc1OCc1nc2c3c(ncn2n1)-c1ccccc1CC31CCCC1	i	i	i	i	i	i
Cc1ccc(SCc2nc(-c3ccccn3)no2)cc1	i	i	i	i	i	i
COc1ccc2c(c1)CCC1C2=NN(/C(C)=C\C(C)=O)C1c1ccc(F)cc1 (stereo not drawn)	130	i	i	i	i	i
CCOC(=O)c1sc(=S)n(-c2ccccc2)c1N(C(C)=O)C(C)=O	i	i	i	i	i	31
Cc1ccc(/C=N/NC(=O)Cn2nc(C)c([N+](=O)[O-])c2C)o1	nt	9.6	nt	i	nt	i
O=C(CCCN1CCOCC1)c1ccc2c(c1)OCCO2	142	i	i	i	i	i
CCCC(=O)N=C1SC2CS(=O)(=O)CC2N1c1ccc(-c2nc3ccc(C)cc3s2)cc1 (stereo not drawn)	131	i	i	i	i	i
Cc1cc(=O)oc2cc(NC(=O)c3cc4ccccc4o3)ccc12	i	i	i	i	i	i
CCc1cccc2c(C(=O)COC(=O)c3ccccc3)c[nH]c12	143.0	i	i	i	i	i
CCN1CCN(Cc2ccc(NC(=O)Nc3ccccc3Cl)cc2)CC1	i	i	141	i	i	i
COc1ccc(NC(=O)/C(C#N)=C/c2ncc([N+](=O)[O-])n2C)c(OC)c1	nt	i	nt	i	nt	i
O=C(O)C12CC3CC(C1)CC(n1ncc(NCc4ccco4)c(Cl)c1=O)(C3)C2	nt	10.2	nt	i	nt	i
Cc1ccc(C(=O)CSc2ncnc3ccccc23)o1	159.4	i	i	i	i	i
